ChEMBL document CHEMBL3272198, “Preparation and in vitro antifungal activities of some quinolizidine derived hemiaminals and beta-tert-amino sulfides” (1976)

Columns and labels:
Assay type in all cases: functional
Blastomyces dermatitidis [1] = assay: Antifungal activity against Blastomyces dermatitidis Gilchrist & Stokes isolate 1107 at 10 ug/ml after 1 week (reference value: 20 mm); details: Gilchrist & Stokes isolate 1107, 168 h, read-out: DIZ
Method in brief: (§1)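 Mycelial phase grown on Sabouraud dextrose agar at 25°C. Agar pH was set to 6 before the test solution was added and was 5.0-5.5 after. Test solutions contained HOAc and Me2SO, and solvent and blank controls were included. Each quadrant was center-inoculated with a 2 × 2 mm piece of a 2-week-old mycelial culture. Colony diameter was measured weekly for 3 weeks and reported as total increments (mm). Duplicates were run.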

Histoplasma capsulatum [2] = assay: Antifungal activity against Histoplasma capsulatum Darling isolate 1098 at 100 ug/ml after 1 week (reference value: 12 mm); details: Darling isolate 1098, 168 h, read-out: DIZ
Blastomyces dermatitidis [3] = assay: Antifungal activity against Blastomyces dermatitidis Gilchrist & Stokes isolate 1099 at 80 ug/ml after 3 weeks (reference value: 34 mm); details: Gilchrist & Stokes isolate 1099, 504 h, read-out: DIZ; method in brief: as §1
Histoplasma capsulatum [4] = assay: Antifungal activity against Histoplasma capsulatum Darling isolate 1098 at 100 ug/ml after 2 weeks (reference value: 21 mm); details: Darling isolate 1098, 336 h, read-out: DIZ
Blastomyces dermatitidis [5] = assay: Antifungal activity against Blastomyces dermatitidis Gilchrist & Stokes isolate 1107 at 10 ug/ml after 3 weeks (reference value: 40 mm); details: Gilchrist & Stokes isolate 1107, 504 h, read-out: DIZ; method in brief: as §1
Histoplasma capsulatum [6] = assay: Antifungal activity against Histoplasma capsulatum Darling isolate 1106 at 10 ug/ml after 2 weeks (reference value: 25 mm); details: Darling isolate 1106, 336 h, read-out: DIZ
Histoplasma capsulatum [7] = assay: Antifungal activity against Histoplasma capsulatum Darling isolate 1106 at 80 ug/ml after 1 week (reference value: 14 mm); details: Darling isolate 1106, 168 h, read-out: DIZ
Blastomyces dermatitidis [8] = assay: Antifungal activity against Blastomyces dermatitidis Gilchrist & Stokes isolate 1099 at 100 ug/ml after 1 week (reference value: 14 mm); details: Gilchrist & Stokes isolate 1099, 168 h, read-out: DIZ
Histoplasma capsulatum [9] = assay: Antifungal activity against Histoplasma capsulatum Darling isolate 1106 at 100 ug/ml after 2 weeks (reference value: 25 mm); details: Darling isolate 1106, 336 h, read-out: DIZ
Blastomyces dermatitidis [10] = assay: Antifungal activity against Blastomyces dermatitidis Gilchrist & Stokes isolate 1099 at 60 ug/ml after 3 weeks (reference value: 34 mm); details: Gilchrist & Stokes isolate 1099, 504 h, read-out: DIZ; method in brief: as §1
Blastomyces dermatitidis [11] = assay: Antifungal activity against Blastomyces dermatitidis Gilchrist & Stokes isolate 1099 at 40 ug/ml after 3 weeks (reference value: 34 mm); details: Gilchrist & Stokes isolate 1099, 504 h, read-out: DIZ; method in brief: as §1
Blastomyces dermatitidis [12] = assay: Antifungal activity against Blastomyces dermatitidis Gilchrist & Stokes isolate 1099 at 80 ug/ml after 2 weeks (reference value: 27 mm); details: Gilchrist & Stokes isolate 1099, 336 h, read-out: DIZ
Histoplasma capsulatum [13] = assay: Antifungal activity against Histoplasma capsulatum Darling isolate 1098 at 60 ug/ml after 1 week (reference value: 12 mm); details: Darling isolate 1098, 168 h, read-out: DIZ
Histoplasma capsulatum [14] = assay: Antifungal activity against Histoplasma capsulatum Darling isolate 1098 at 10 ug/ml after 3 weeks (reference value: 28 mm); details: Darling isolate 1098, 504 h, read-out: DIZ
Histoplasma capsulatum [15] = assay: Antifungal activity against Histoplasma capsulatum Darling isolate 1098 at 80 ug/ml after 3 weeks (reference value: 28 mm); details: Darling isolate 1098, 504 h, read-out: DIZ
Histoplasma capsulatum [16] = assay: Antifungal activity against Histoplasma capsulatum Darling isolate 1106 at 80 ug/ml after 3 weeks (reference value: 31 mm); details: Darling isolate 1106, 504 h, read-out: DIZ
Histoplasma capsulatum [17] = assay: Antifungal activity against Histoplasma capsulatum Darling isolate 1106 at 100 ug/ml after 1 week (reference value: 14 mm); details: Darling isolate 1106, 168 h, read-out: DIZ
Histoplasma capsulatum [18] = assay: Antifungal activity against Histoplasma capsulatum Darling isolate 1098 at 40 ug/ml after 3 weeks (reference value: 28 mm); details: Darling isolate 1098, 504 h, read-out: DIZ
Histoplasma capsulatum [19] = assay: Antifungal activity against Histoplasma capsulatum Darling isolate 1106 at 60 ug/ml after 1 week (reference value: 14 mm); details: Darling isolate 1106, 168 h, read-out: DIZ
Histoplasma capsulatum [20] = assay: Antifungal activity against Histoplasma capsulatum Darling isolate 1098 at 60 ug/ml after 2 weeks (reference value: 21 mm); details: Darling isolate 1098, 336 h, read-out: DIZ
Blastomyces dermatitidis [21] = assay: Antifungal activity against Blastomyces dermatitidis Gilchrist & Stokes isolate 1099 at 80 ug/ml after 1 week (reference value: 14 mm); details: Gilchrist & Stokes isolate 1099, 168 h, read-out: DIZ
Histoplasma capsulatum [22] = assay: Antifungal activity against Histoplasma capsulatum Darling isolate 1106 at 20 ug/ml after 1 week (reference value: 14 mm); details: Darling isolate 1106, 168 h, read-out: DIZ
Histoplasma capsulatum [23] = assay: Antifungal activity against Histoplasma capsulatum Darling isolate 1098 at 20 ug/ml after 2 weeks (reference value: 21 mm); details: Darling isolate 1098, 336 h, read-out: DIZ
Histoplasma capsulatum [24] = assay: Antifungal activity against Histoplasma capsulatum Darling isolate 1098 at 10 ug/ml after 2 weeks (reference value: 21 mm); details: Darling isolate 1098, 336 h, read-out: DIZ
Histoplasma capsulatum [25] = assay: Antifungal activity against Histoplasma capsulatum Darling isolate 1098 at 40 ug/ml after 2 weeks (reference value: 21 mm); details: Darling isolate 1098, 336 h, read-out: DIZ
Blastomyces dermatitidis [26] = assay: Antifungal activity against Blastomyces dermatitidis Gilchrist & Stokes isolate 1099 at 100 ug/ml after 3 weeks (reference value: 34 mm); details: Gilchrist & Stokes isolate 1099, 504 h, read-out: DIZ; method in brief: as §1
Blastomyces dermatitidis [27] = assay: Antifungal activity against Blastomyces dermatitidis Gilchrist & Stokes isolate 1099 at 10 ug/ml after 3 weeks (reference value: 34 mm); details: Gilchrist & Stokes isolate 1099, 504 h, read-out: DIZ; method in brief: as §1
Blastomyces dermatitidis [28] = assay: Antifungal activity against Blastomyces dermatitidis Gilchrist & Stokes isolate 1099 at 60 ug/ml after 1 week (reference value: 14 mm); details: Gilchrist & Stokes isolate 1099, 168 h, read-out: DIZ
Blastomyces dermatitidis [29] = assay: Antifungal activity against Blastomyces dermatitidis Gilchrist & Stokes isolate 1107 at 100 ug/ml after 3 weeks (reference value: 40 mm); details: Gilchrist & Stokes isolate 1107, 504 h, read-out: DIZ; method in brief: as §1
Histoplasma capsulatum [30] = assay: Antifungal activity against Histoplasma capsulatum Darling isolate 1106 at 60 ug/ml after 3 weeks (reference value: 31 mm); details: Darling isolate 1106, 504 h, read-out: DIZ
Blastomyces dermatitidis [31] = assay: Antifungal activity against Blastomyces dermatitidis Gilchrist & Stokes isolate 1107 at 40 ug/ml after 3 weeks (reference value: 40 mm); details: Gilchrist & Stokes isolate 1107, 504 h, read-out: DIZ; method in brief: as §1
Histoplasma capsulatum [32] = assay: Antifungal activity against Histoplasma capsulatum Darling isolate 1106 at 10 ug/ml after 3 weeks (reference value: 31 mm); details: Darling isolate 1106, 504 h, read-out: DIZ
Histoplasma capsulatum [33] = assay: Antifungal activity against Histoplasma capsulatum Darling isolate 1106 at 40 ug/ml after 1 week (reference value: 14 mm); details: Darling isolate 1106, 168 h, read-out: DIZ
Histoplasma capsulatum [34] = assay: Antifungal activity against Histoplasma capsulatum Darling isolate 1098 at 100 ug/ml after 3 weeks (reference value: 28 mm); details: Darling isolate 1098, 504 h, read-out: DIZ
Histoplasma capsulatum [35] = assay: Antifungal activity against Histoplasma capsulatum Darling isolate 1106 at 80 ug/ml after 2 weeks (reference value: 25 mm); details: Darling isolate 1106, 336 h, read-out: DIZ
Blastomyces dermatitidis [36] = assay: Antifungal activity against Blastomyces dermatitidis Gilchrist & Stokes isolate 1107 at 80 ug/ml after 1 week (reference value: 20 mm); details: Gilchrist & Stokes isolate 1107, 168 h, read-out: DIZ
Blastomyces dermatitidis [37] = assay: Antifungal activity against Blastomyces dermatitidis Gilchrist & Stokes isolate 1099 at 40 ug/ml after 1 week (reference value: 14 mm); details: Gilchrist & Stokes isolate 1099, 168 h, read-out: DIZ
Blastomyces dermatitidis [38] = assay: Antifungal activity against Blastomyces dermatitidis Gilchrist & Stokes isolate 1099 at 40 ug/ml after 2 weeks (reference value: 27 mm); details: Gilchrist & Stokes isolate 1099, 336 h, read-out: DIZ; method in brief: as §1
Histoplasma capsulatum [39] = assay: Antifungal activity against Histoplasma capsulatum Darling isolate 1098 at 80 ug/ml after 2 weeks (reference value: 21 mm); details: Darling isolate 1098, 336 h, read-out: DIZ
Histoplasma capsulatum [40] = assay: Antifungal activity against Histoplasma capsulatum Darling isolate 1098 at 10 ug/ml after 1 week (reference value: 12 mm); details: Darling isolate 1098, 168 h, read-out: DIZ

CS[C@@]1(C)CC[C@@H]2CCCCN2C1O (stereo not given in full)
zone of inhibition at 10 µg/mL (Blastomyces dermatitidis [1]): 20 mm | zone of inhibition at 100 µg/mL (Histoplasma capsulatum [2]): 8 mm | zone of inhibition at 80 µg/mL (Blastomyces dermatitidis [3]): 33 mm | zone of inhibition at 100 µg/mL (Histoplasma capsulatum [4]): 15 mm | zone of inhibition at 10 µg/mL (Blastomyces dermatitidis [5]): 40 mm | zone of inhibition at 10 µg/mL (Histoplasma capsulatum [6]): 21 mm | zone of inhibition at 80 µg/mL (Histoplasma capsulatum [7]): 10 mm | zone of inhibition at 100 µg/mL (Blastomyces dermatitidis [8]): 13 mm | zone of inhibition at 100 µg/mL (Histoplasma capsulatum [9]): 17 mm | zone of inhibition at 60 µg/mL (Blastomyces dermatitidis [10]): 32 mm | zone of inhibition at 40 µg/mL (Blastomyces dermatitidis [11]): 34 mm | zone of inhibition at 80 µg/mL (Blastomyces dermatitidis [12]): 25 mm | zone of inhibition at 60 µg/mL (Histoplasma capsulatum [13]): 9 mm | zone of inhibition at 10 µg/mL (Histoplasma capsulatum [14]): 31 mm | zone of inhibition at 80 µg/mL (Histoplasma capsulatum [15]): 30 mm | zone of inhibition at 80 µg/mL (Histoplasma capsulatum [16]): 26 mm | zone of inhibition at 100 µg/mL (Histoplasma capsulatum [17]): 9 mm | zone of inhibition at 40 µg/mL (Histoplasma capsulatum [18]): 30 mm | zone of inhibition at 60 µg/mL (Histoplasma capsulatum [19]): 10 mm | zone of inhibition at 60 µg/mL (Histoplasma capsulatum [20]): 18 mm | zone of inhibition at 80 µg/mL (Blastomyces dermatitidis [21]): 13 mm | zone of inhibition at 20 µg/mL (Histoplasma capsulatum [22]): 11 mm | zone of inhibition at 20 µg/mL (Histoplasma capsulatum [23]): 18 mm | zone of inhibition at 10 µg/mL (Histoplasma capsulatum [24]): 20 mm | zone of inhibition at 40 µg/mL (Histoplasma capsulatum [25]): 19 mm | zone of inhibition at 100 µg/mL (Blastomyces dermatitidis [26]): 33 mm | zone of inhibition at 10 µg/mL (Blastomyces dermatitidis [27]): 38 mm | zone of inhibition at 60 µg/mL (Blastomyces dermatitidis [28]): 13 mm | zone of inhibition at 100 µg/mL (Blastomyces dermatitidis [29]): 40 mm | zone of inhibition at 60 µg/mL (Histoplasma capsulatum [30]): 27 mm | zone of inhibition at 40 µg/mL (Blastomyces dermatitidis [31]): 40 mm | zone of inhibition at 10 µg/mL (Histoplasma capsulatum [32]): 26 mm | zone of inhibition at 40 µg/mL (Histoplasma capsulatum [33]): 10 mm | zone of inhibition at 100 µg/mL (Histoplasma capsulatum [34]): 30 mm | zone of inhibition at 80 µg/mL (Histoplasma capsulatum [35]): 19 mm | zone of inhibition at 80 µg/mL (Blastomyces dermatitidis [36]): 18 mm | zone of inhibition at 40 µg/mL (Blastomyces dermatitidis [37]): 13 mm | zone of inhibition at 40 µg/mL (Blastomyces dermatitidis [38]): 26 mm | zone of inhibition at 80 µg/mL (Histoplasma capsulatum [39]): 18 mm | zone of inhibition at 10 µg/mL (Histoplasma capsulatum [40]): 11 mm
